From PubChem BioAssay
Compounds with a hit are over-represented: about 1.9% of the library has one in this group of screens.
SUMO HTRF inh – SUMOylation inhibition; inhibition, % at 35 µM; AID 2006; 0.36% of 290,000 active; P63279; HTRF SUMOylation assay, SAE1/SAE2 + UBC9, in vitro; in the data active = inhibition above about 50%, passing the limit was not always enough; inconclusive = no clear call, values can overlap the other calls
DNMT1 inh – DNMT1 (human) enzyme inhibition. AID 588458. inhibition (reported as % activation of signal), % at 10 µM. 0.83% of 360,000 active. P26358. DNMT1 molecular beacon, Hinp1I cleavage, fluorescence; in the data active = inhibition above about 50%
STEP block – STEP (human) phosphatase inhibition; 0.25% of 360,000 active; inhibition, % at 20 µM; P54829; recombinant STEP, OMFP fluorogenic substrate, fluorescence;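 active = inhibition at 20 µM, scaled per plate between control wells, above about 37%, limit read from the data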
Target sequence (P54829 whole entry, looked up): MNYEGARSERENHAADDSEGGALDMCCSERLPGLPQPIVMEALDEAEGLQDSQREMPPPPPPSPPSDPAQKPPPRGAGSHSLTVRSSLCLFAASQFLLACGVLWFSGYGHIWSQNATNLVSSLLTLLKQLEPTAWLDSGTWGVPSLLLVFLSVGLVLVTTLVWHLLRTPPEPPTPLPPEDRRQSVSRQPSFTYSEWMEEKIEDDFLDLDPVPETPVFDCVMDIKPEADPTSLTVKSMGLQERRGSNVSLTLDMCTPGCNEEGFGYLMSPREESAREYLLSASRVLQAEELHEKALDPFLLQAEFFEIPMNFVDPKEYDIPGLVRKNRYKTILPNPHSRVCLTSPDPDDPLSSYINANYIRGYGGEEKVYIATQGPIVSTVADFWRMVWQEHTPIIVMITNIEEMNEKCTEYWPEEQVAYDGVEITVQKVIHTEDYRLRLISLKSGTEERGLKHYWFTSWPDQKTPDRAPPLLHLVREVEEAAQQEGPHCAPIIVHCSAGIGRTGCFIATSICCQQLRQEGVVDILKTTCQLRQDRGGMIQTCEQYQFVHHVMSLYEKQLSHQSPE
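System: STEP phosphatase, cell-free reaction; Buffer or medium: Bis-Tris pH 6.0 buffer with DTT, detergent; Incubation: 20 min at room temperature, dark; Measured by: fluorescence, 480/540 nm.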
LMPTP inh – blocks human LMPTP phosphatase. inhibition, % at 20 µM. recombinant LMPTP-A, OMFP fluorogenic substrate, fluorescence intensity. 0.22% of 360,000 active;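 active = compounds that cut the enzyme signal by at least half of the control window in the single-dose screen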
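Assay system: LMPTP-A phosphatase enzyme | Input: 0.625 nM enzyme | Also added: Fluorogenic phosphatase substrate OMFP at 400 µM final | Compound dosing: One test concentration per compound, 20 µM, with 3% DMSO overall | Schedule: 50 min enzyme reaction at room temperature, protected from light | Signal: Fluorescence intensity | Benchmarks: no-enzyme and uninhibited controls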
SUMO1 PPI mod – alters human SUMO1 binding to SIM partners; P63165; SUMO1 binding to a labelled peptide, TR-FRET, 1 h; inhibition, % at 20 µM; 0.33% of 360,000 active; AID 602429; in the data active = inhibition above about 37%
Scp1 inh – blocks human Scp-1 phosphatase activity; Recombinant Scp1, phosphopeptide, malachite green phosphate absorbance; inhibition, % at 20 µM; 0.88% of 340,000 active;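 active = inhibition above about 50% at 20 µM, limit read from the data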
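assay system = SCP-1 phosphatase catalytic domain, residues 76-261 | buffer or medium = 50 mM Tris acetate pH 5.5, 0.005% Tween-20, 10 mM MgCl2 | incubation = enzyme reaction 45 min at room temperature, colour 5 min, stabilisation 30 min | signal = Phosphate-binding colour reagent, absorbance read at 630 nm | measure = % inhibition at 20 µM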
Hits are given with their value; - = inactive; ? = inconclusive; . = no result shown.

SMILES	SUMO HTRF inh	DNMT1 inh	STEP block	LMPTP inh	SUMO1 PPI mod	Scp1 inh
Cc1cccc(CNC(=O)c2ccc(NC(=O)C3=CSCCO3)cc2)c1	-	-	-	-	-	-
CCCCN(CC)Cc1ccc(CNC(=S)Nc2ccc(C)cc2Cl)o1	-	-	-	-	-	-
COc1ccc(Cl)cc1Cn1c(C)c(C(=O)NCc2ccc(F)cc2)sc1=O	.	-	-	-	-	.
c1nc(SSc2ncnc3nc[nH]c23)c2[nH]cnc2n1	.	-	-	47.4	-	-
Cc1ccc(S(=O)(=O)N2CCCOC2CNC(=O)C(=O)NCc2ccco2)cc1 (stereo not drawn)	-	-	-	-	-	-
C=C1CC[C@@H]2[C@](C)(CCC[C@@]2(C)/C=C/[C@@H](O)C(C)(C)O)[C@H]1CC(=O)NCCS(=O)(=O)O	.	-	-	-	-	-
O=C(CCl)Nc1nc(-c2ccco2)c(-c2ccco2)s1	82	-	-	-	-	-
Cc1cccc(N2CC(C(=O)Nc3ccc4c(c3)OCCO4)CC2=O)c1C (stereo not drawn)	-	-	-	-	-	-
CN(C)c1ccc(-c2ccnc3c2CC(C)(C(=O)NCc2ccc(F)c(F)c2)O3)cc1 (stereo not drawn)	.	-	-	-	-	.
Cc1ccc(-c2cc3c(N=O)c4ccccc4c-3n[nH]2)cc1	-	75	-	-	-	-
O=C(O)CCCCCn1c(SCc2cc(=O)n3ccccc3n2)nc2ccsc2c1=O	-	-	-	-	-	-
COc1ccc(-c2cc(=O)c3c(C)cc(O)cc3o2)cc1	.	-	-	-	45	-
CN(C)c1ccc(/C=C/c2ccc3c4ccccc4ccc3[n+]2-c2ccccc2)cc1	-	-	-	98.0	-	-
Cc1ccc(-n2nc3ccc(N)cc3n2)c(C)c1	50.4	-	-	-	-	-
CCn1c(C)[n+](CC(O)COCC2CC=CCC2)c2ccccc21 (stereo not drawn)	-	-	-	-	-	86.5
O=C(Nc1nc2ccc(F)cc2s1)C1CCN(S(=O)(=O)c2cc([N+](=O)[O-])ccc2Cl)CC1	-	-	-	-	-	55
CCOc1cccc(C(=O)NC2=NCCS2)c1	-	-	-	-	-	-
CCCCn1c(N)c(N(CCC(C)C)C(=O)c2cc(-c3ccco3)nc3ccccc23)c(=O)[nH]c1=O	-	-	-	-	-	61.4
N#C/C(=C\c1ccc(-c2ccc(C(=O)O)cc2)o1)c1nc2ccccc2[nH]1	-	-	60.3	-	-	56.9
CC1CCN(CCCn2c(=S)[nH]c3ccc(N4CCOCC4)cc3c2=O)CC1	55.6	-	-	-	-	-
COCCn1c(N)c(N(Cc2ccccc2)C(=O)COc2ccccc2F)c(=O)[nH]c1=O	.	-	-	-	-	-
O=C(O)c1cc(O)c2c(c1)[C@@H]([C@H]1c3cc(C(=O)O)cc(O)c3C(=O)c3c(O[C@@H]4O[C@H](CO)[C@@H](O)[C@H](O)[C@H]4O)cccc31)c1cccc(O[C@@H]3O[C@H](CO)[C@@H](O)[C@H](O)[C@H]3O)c1C2=O	.	.	.	.	.	85.8
Cc1ccc(C(=O)C2=C(O)C(=O)N(Cc3ccco3)C2c2cccc(Br)c2)o1 (stereo not drawn)	-	-	-	-	-	-
O=C(CS(=O)(=O)c1ccccc1)Nc1ccccc1Br	.	-	-	-	-	-
NC1=NC2(CCN(Cc3ccccc3)CC2)n2c(nc3ccccc32)N1	-	-	-	49.2	-	-
SMILES	SUMO HTRF inh	DNMT1 inh	STEP block	LMPTP inh	SUMO1 PPI mod	Scp1 inh
Cc1ccc(NC(=O)CCCN2C(=O)/C(=C/C=C/c3ccccc3)SC2=S)cc1	-	-	-	-	-	-
Cc1cccc(-c2nc(NCCCN3CCOCC3)c3ccccc3n2)c1	-	-	-	67.0	-	-
COc1ccc(C2C3=C(CCCC3=O)Nc3c(-c4ccccc4)c(C)nn32)cc1 (stereo not drawn)	51.1	-	-	-	-	-
CCOC(=O)N1CCN(C(=O)CSc2nc3ccccc3c(=O)n2-c2ccccc2)CC1	-	-	-	-	-	-
COc1cccc(NC(=O)CN(C)C(=O)c2cc3c(s2)CCC3)c1	.	.	.	.	.	60
Cc1ccc2oc(-c3ccc(NC(=O)c4ccncc4)cc3O)nc2c1	-	-	-	-	-	-
O=S(=O)(O)c1cc(O)c2c(O)c(N=Nc3cc(Cl)ccc3O)c(S(=O)(=O)O)cc2c1	-	84.8	100.8	102.1	84.2	83.3
O=C1/C(=C/c2c[nH]c3ccccc23)CCC/C1=C\c1c[nH]c2ccccc12	-	-	-	-	-	-
O=C(Nc1cccc(C(=O)O)c1)/C(=C\c1ccc2c(c1)OCO2)NC(=O)c1ccc(Br)cc1	-	-	-	-	-	-
Cc1cc(C)n2nc(SCC(=O)N/N=C/c3ccc(F)cc3)nc2n1	-	-	-	-	51	-
O=C(N/N=C/c1ccsc1)c1cc2ccccc2o1	-	-	-	-	-	-
CN(Cc1ccccc1)C(=O)C1CCN(S(=O)(=O)c2cc([N+](=O)[O-])ccc2Cl)CC1	-	-	-	-	-	-
CCOc1cc(N2CCOCC2)c(OCC)cc1NC(=O)COC(=O)CCn1c(C)csc1=O	.	-	-	-	-	-
O=C1OC(Nc2cc(Br)cc3cccnc23)c2ccccc21 (stereo not drawn)	88.0	-	-	-	-	-
O=C(CCCSc1ccccc1)Nc1nc(-c2ccco2)c(-c2ccco2)s1	79	-	-	-	-	-
CC(C)(C)c1ccc(NC(=O)CSc2n[nH]c(=O)n2C2CC2)cc1	.	-	-	-	-	-
C#CCOCCOCCOCCNc1nc(N2CCN(C(=O)CCCCCCCCCCNC(=O)[C@@H](CCSC)n3cc(CCO)nn3)CC2)nc(N2CCN(C(=O)CCCCCCCCCCNC(=O)[C@H]([C@@H](C)CC)n3cc(CCCCN=C(N)N)nn3)CC2)n1	.	-	-	-	90	-
CC(=O)Nc1ccc(S(=O)(=O)Nc2cccc(-n3cnnn3)c2)cc1	-	-	-	-	-	-
Cc1[nH]c(=O)[nH]c(=O)c1S(=O)(=O)N1CCCC(C(=O)NCCC2=CCCCC2)C1 (stereo not drawn)	-	-	-	-	-	-
CC(Oc1cccc(Cl)c1)C(=O)Nc1cc(Cl)ccc1N1CCOCC1 (stereo not drawn)	.	-	-	-	-	-
CC(/C=C1\SC(=S)N(NS(=O)(=O)c2ccc(C)cc2)C1=O)=C\c1ccccc1	58.9	-	-	-	-	-
COc1ccc(NC(=O)Nc2cccc3c2O[C@H](CN(C)C(=O)Nc2ccccc2)[C@@H](C)CN([C@H](C)CO)C3=O)cc1	.	-	-	-	-	-
COCCNc1nc(NCc2cc(-c3ccc(OC)cc3)no2)c2sccc2n1	.	-	-	56.6	-	.
CCC(=O)N1CCC1(C)C(=O)Nc1nccs1 (stereo not drawn)	.	-	-	-	-	.
Nc1ccc(C(=O)Nc2ccc(Nc3ccncc3)cc2)cc1	-	-	-	-	-	-
CCCCC(=O)Nc1ccc(NC(=O)C2CC2)nc1	-	-	-	-	57	-
O=C(O)CC(C(=O)O)N1C(=O)/C(=C/C=C/c2ccco2)SC1=S (stereo not drawn)	.	79	89	66	112	88
O=C(Nc1ccccc1)c1cc(S(=O)(=O)N2CCSCC2)ccc1Cl	-	-	-	-	-	-
NS(=O)(=O)c1ccc(NC(=S)N2CCN(S(=O)(=O)c3ccc(F)cc3)CC2)cc1	-	.	.	.	.	.
